Test results taken from ChEMBL document CHEMBL1131304, “Epidoxoform: a hydrolytically more stable anthracycline-formaldehyde conjugate toxic to resistant tumor cells” (J Med Chem, 1998).
Values belong to the molecule of their own block, whether it stands above or below them.

Experiments:
MCF7 [1] = experiment: Compound was tested for its toxicity against human breast cancer cells(MCF-7); assay type: functional, cell-based
How it was run: (§1)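 MCF-7 and MCF-7/ADR cells were grown at 37 °C in 5% CO2 in phenol red-free RPMI 1640 with 10% FBS, 2 mM L-glutamine, 25 mM HEPES and penicillin/streptomycin. MCF-7/ADR medium also held 5 μM doxorubicin. Cells were exposed to drug for 3 h in RPMI 1640/10% FBS/1% DMSO, then stained by crystal violet. IC50 was given as nmolar equiv/L.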

NCI/ADR-RES = experiment: (§2) Compound was tested for its toxicity against doxorubicin resistant human breast cancer cells (MCF-7/ADR).; assay type: functional, cell-based; how it was run: as §1
MCF7 [2] = experiment: as §2; assay type: functional, cell-based; how it was run: as §1
[3] = Compound was evaluated for its half life at 25 degree Centigrade
[4] = Compound was evaluated for its half life at 37 degree Centigrade.

Structure (SMILES): COc1cccc2c1C(=O)c1c(O)c3c(c(O)c1C2=O)C[C@@](O)(C(=O)CO)C[C@@H]3O[C@H]1C[C@H]2C(OCN3CN2CO[C@H]2[C@@H](C)O[C@@H](O[C@H]4C[C@](O)(C(=O)CO)Cc5c(O)c6c(c(O)c54)C(=O)c4c(OC)cccc4C6=O)C[C@@H]23)[C@H](C)O1 (some centres undefined) [EPIDOXOFORM]
IC50 (MCF7 [1]): 65 nM equiv l-1
IC50 (NCI/ADR-RES): 70 nM equiv l-1

Structure (SMILES): COc1cccc2c1C(=O)c1c(O)c3c(c(O)c1C2=O)C[C@@](O)(C(=O)CO)C[C@@H]3O[C@H]1C[C@H](N)[C@@H](O)[C@H](C)O1 [EPIRUBICIN]
IC50 (MCF7 [1]): 200 nM equiv l-1
IC50 (NCI/ADR-RES): > 10000 nM equiv l-1

Structure (SMILES): COc1cccc2c1C(=O)c1c(O)c3c(c(O)c1C2=O)C[C@@](O)(C(C)=O)C[C@@H]3OC1CC2C(OCN2CN2COC3C(C)OC(O[C@H]4C[C@](O)(C(C)=O)Cc5c(O)c6c(c(O)c54)C(=O)c4c(OC)cccc4C6=O)CC32)C(C)O1 (some centres undefined) [DAUNOFORM]
IC50 (MCF7 [1]): 8 nM equiv l-1
IC50 (MCF7 [2]): 10 nM equiv l-1

Structure (SMILES): COc1cccc2c1C(=O)c1c(O)c3c(c(O)c1C2=O)C[C@@](O)(C(C)=O)C[C@@H]3O[C@H]1C[C@H](N)[C@H](O)[C@H](C)O1 [DAUNORUBICIN]
IC50 (MCF7 [1]): 60 nM equiv l-1
IC50 (NCI/ADR-RES): 2000 nM equiv l-1

half-life [3]: 35 min
half-life [4]: 15 min
Structure (SMILES): COc1cccc2c1C(=O)c1c(O)c3c(c(O)c1C2=O)C[C@@](O)(C(=O)CO)C[C@@H]3O[C@@H]1C[C@@H](N)[C@H](O)[C@@H](C)O1

Structure (SMILES): COc1cccc2c1C(=O)c1c(O)c3c(c(O)c1C2=O)C[C@@](O)(C(=O)CO)C[C@@H]3OC1CC2C(OCN2CN2COC3C(C)OC(O[C@H]4C[C@](O)(C(=O)CO)Cc5c(O)c6c(c(O)c54)C(=O)c4c(OC)cccc4C6=O)CC32)C(C)O1 (some centres undefined) [DOXOFORM]
IC50 (MCF7 [1]): 2 nM equiv l-1
IC50 (NCI/ADR-RES): 1 nM equiv l-1

Structure (SMILES): COc1cccc2c1C(=O)c1c(O)c3c(c(O)c1C2=O)C[C@@](O)(C(=O)CO)C[C@@H]3O[C@H]1C[C@H](N)[C@H](O)[C@H](C)O1 [DOXORUBICIN]
IC50 (MCF7 [1]): 300 nM equiv l-1
IC50 (NCI/ADR-RES): 10000 nM equiv l-1
